The record followed here is paper PMC8570090 (Bioorganic & medicinal chemistry letters, 2020).

Series [1] is described as follows: Single dose pharmacokinetics in mice, oral gavage. It counts as in vivo. Particulars: single oral dose 10 mg/kg. Summed up:
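Female ovariectomized Nu/Nu mice, 4–6 weeks old (n = 5), received a single 10 mg/kg dose by gavage in 5% DMSO/40% PEG 400/55% saline. Orbital-sinus blood was drawn at 0.5, 1, 3, 8 and 24 h, with one sampling per group, into EDTA. Plasma was separated at 4 °C and frozen at −80 °C. Drug and metabolites were quantified by C18 UHPLC–MS (formic acid water/acetonitrile gradient).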

The nature of series [2]: Single dose pharmacokinetics in mice, intraperitoneal injection. In kind it is in vivo.
A short description of a further series: Stability of PI-103BE. In kind it is in vitro ADME. The settings on record: species found after treatment with PI-103BE (9); for Fraction in culture medium: all time points.
Series [3] has as its system human lung carcinoma A549. Briefly: In vitro antiproliferative assay. It counts as cell-based. The settings on record: Fig. 5. The method, boiled down:
(§1)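 Cells seeded at 50,000 per well in DMEM with 5% FBS. Exposed for 4 days to test compound at 6 concentrations, with DMSO vehicle and a reference compound as positive control. Cell numbers counted on a Coulter counter. Survival ratio is treated over vehicle cell number. IC50 taken from dose-response curves. Run in triplicate, mean ± SD.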

Series [4] concerns human cervical cancer HeLa. Briefly: In vitro antiproliferative assay. In kind it is cell-based. Particulars: Fig. 5. The method, boiled down:
as §1

Series [5] concerns human prostate carcinoma 22Rv1. As to the kind of experiment: In vitro antiproliferative assay. It counts as cell-based. Particulars: Fig. 5. Summed up:
as §1

Series [6] deals with human breast adenocarcinoma MDA-MB-231. Briefly: In vitro antiproliferative assay. It counts as cell-based. Particulars: Fig. 5. The method, boiled down: as §1
Series [7] deals with panel of cancer cell lines. As to the kind of experiment: In vitro antiproliferative activity, panel of six cancer cell lines. It counts as cell-based, human. The settings on record: IC50 ratio across A549, MDA-MB-231, HeLa, 22Rv1, PC-3, SKOV-3. The method, boiled down: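 Cells plated at 50,000 per well in DMEM with 5% FBS and exposed for 4 days to test compound at 6 doses. DMSO served as vehicle control and the parent inhibitor as positive control. Cells were counted on a Coulter counter. Survival ratio is treated over vehicle cell number, and IC50 is taken from dose-response curves. Run in triplicate, mean ± SD.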

Each structure is given as a SMILES string.

`Oc1cccc(-c2nc(N3CCOCC3)c3oc4ncccc4c3n2)c1` [PI-103 (7), 3-(4-Morpholinopyrido[3′,2′:4,5]furo[3,2-d]pyrimidin-2-yl)phenol, reference compound]: the “Oral bioavailability” value in series [1] is “no oral bioavailability”. The “Peak plasma concentration of PI-103, times lower than after i.p. PI-103BE” value in series [2] (10 mg/kg IP, 7-treated vs PI-103BE-treated) turned out to be 10 times. The “Fraction of total drug content in cell culture media” value (shortened to “Fraction of total drug content”) in “Stability of PI-103BE” (0.5 h) worked out at 2.02%; in “Stability of PI-103BE” (1 h), 2.52%; in the series “Stability of PI-103BE” (3 h), 3.30%; in “Stability of PI-103BE” (8 h) it was 3.27%; in the series “Stability of PI-103BE” (24 h) it was 3.81%. Also, the “Fraction in culture medium” value in “Stability of PI-103BE” is less than 4%.
As to `OB(O)c1cccc(-c2nc(N3CCOCC3)c3oc4ncccc4c3n2)c1` [PI-103BA (10), (3-(4-Morpholinopyrido[3′,2′:4,5]furo[3,2-d]pyrimidin-2-yl)phenyl)boronic acid], the “Antiproliferative activity” value in series [3], in series [4], in series [5] and in series [6] was “dose dependent antiproliferative activities” each time. For the same molecule, the “Fraction of total drug content” value came to 97.95% in the series “Stability of PI-103BE” (0.5 h), 96.70% in the series “Stability of PI-103BE” (3 h), 96.73% in the series “Stability of PI-103BE” (8 h) and 96.19% in “Stability of PI-103BE” (24 h). The “Fraction in culture medium” value in “Stability of PI-103BE” is more than 95%.
In the case of `CC1(C)OB(c2cccc(-c3nc(N4CCOCC4)c4oc5ncccc5c4n3)c2)OC1(C)C` [PI-103BE (9), 4-Morpholino-2-(3-(4,4,5,5-tetramethyl-1,3,2-dioxaborolan-2-yl)phenyl)pyrido[3′,2′:4,5] furo[3,2-d]pyrimidine], the PI-103BE in plasma result in series [2] (10 mg/kg IP of labelled compound, analyte PI-103BE) was “no PI-103BE was detected in plasma”. The “Fraction of total drug content” value in “Stability of PI-103BE” (0.5 h) was 1.61%; in “Stability of PI-103BE” (1 h) it was 0.32%; in “Stability of PI-103BE” (3 h), 0%; in “Stability of PI-103BE” (8 h), 0%; in the series “Stability of PI-103BE” (24 h), 0%. Also, the “Concentration in cell culture media” value in “Stability of PI-103BE” (3 h), in the series “Stability of PI-103BE” (8 h) and in “Stability of PI-103BE” (24 h) was 0 nM throughout. Besides, in series [7], the “Times less potent than PI-103 (7)” value is listed as 3 ~ 24 times.
